TRPC4 block: TRPC4 (mouse) channel inhibition; B-score at 10 µM; Q9QUQ5; 300,000 compounds, 0.39% hits; HEK293 TRPC4beta/mu-opioid, DAMGO-evoked Fluo4 calcium flux; stronger effect = lower value;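 active means B-score over 3 SD under the library average, no early fluorescence shift, positive overall ratio signal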
Target sequence (Q9QUQ5 whole entry, looked up): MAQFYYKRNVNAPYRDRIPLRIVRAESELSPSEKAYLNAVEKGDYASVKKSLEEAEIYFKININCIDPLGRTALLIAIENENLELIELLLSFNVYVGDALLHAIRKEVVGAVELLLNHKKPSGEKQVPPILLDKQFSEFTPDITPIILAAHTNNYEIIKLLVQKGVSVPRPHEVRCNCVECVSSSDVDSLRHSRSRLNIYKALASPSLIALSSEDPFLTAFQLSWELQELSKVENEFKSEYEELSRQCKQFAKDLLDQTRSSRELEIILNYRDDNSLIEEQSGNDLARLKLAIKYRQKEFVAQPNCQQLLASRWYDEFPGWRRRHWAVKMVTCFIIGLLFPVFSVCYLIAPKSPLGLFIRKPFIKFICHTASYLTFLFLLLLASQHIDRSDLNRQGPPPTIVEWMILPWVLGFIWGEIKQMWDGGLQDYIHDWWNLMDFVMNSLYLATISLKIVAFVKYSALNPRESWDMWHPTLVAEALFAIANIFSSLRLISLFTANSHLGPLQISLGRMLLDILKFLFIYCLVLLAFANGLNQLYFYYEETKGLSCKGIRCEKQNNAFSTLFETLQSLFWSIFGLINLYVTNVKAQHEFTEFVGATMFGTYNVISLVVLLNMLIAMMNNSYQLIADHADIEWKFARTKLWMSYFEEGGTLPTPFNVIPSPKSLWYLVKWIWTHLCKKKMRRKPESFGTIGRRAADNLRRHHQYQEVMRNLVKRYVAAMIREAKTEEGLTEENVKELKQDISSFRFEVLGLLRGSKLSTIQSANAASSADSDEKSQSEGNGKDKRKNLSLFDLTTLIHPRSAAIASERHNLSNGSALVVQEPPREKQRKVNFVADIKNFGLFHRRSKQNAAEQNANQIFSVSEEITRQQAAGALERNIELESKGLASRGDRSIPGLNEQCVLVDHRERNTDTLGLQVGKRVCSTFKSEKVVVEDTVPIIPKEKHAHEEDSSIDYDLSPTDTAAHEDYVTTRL
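material = TRPC4beta/mu-opioid receptor HEK293 cell line | probe or stimulus = sequential submaximal and maximal DAMGO stimulation | compound dosing = one concentration per compound | measured by = Fluo4 Ca2+ flux fluorescence | evaluation = integrated fluorescence ratio relative to baseline, converted to per-well B score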
TRPC4 potent: allosterically enhances the mouse TRPC4 cation channel. Q9QUQ5. HEK293 TRPC4beta/mu-opioid, DAMGO EC20, Fluo-4 Ca2+ flux; stronger effect = higher value. B-score at 10 µM. 310,000 compounds, 0.42% hits. AID 2227;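 active means B-score of calcium response area above 5 SD of library B-scores, with initial fluorescence ratio within 5 SD of library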;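 further: B-score of integrated fluorescence ratio over time as area under calcium response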
TRPC6 act: mouse TRPC6 channel activation; Q61143; HEK293-TRPC6 membrane potential dye fluorescence; stronger effect = higher value; B-score at 10 µM; 310,000 compounds, 0.13% hits; AID 2550;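 active means B-score of the integrated fluorescence ratio above library mean plus 3 SD, and starting fluorescence ratio within library mean plus 5 SD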;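 further: higher score means more depolarization so channel activation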
TRPC6 inh: mouse TRPC6 channel inhibition | HEK293-TRPC6, membrane potential dye, ACh-evoked depolarization; stronger effect = lower value | B-score at 10 µM | 310,000 compounds, 1.1% hits | Q61143;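 active means B-score under library mean minus 3 SD, initial fluorescence not abnormally high, positive integrated signal ratio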;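 further: B-score derived from integrated fluorescence ratio over the kinetic read; more negative B-score means stronger inhibition of depolarization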
TRPC4 agonist: TRPC4 (mouse) channel activation | Q9QUQ5 | HEK293 TRPC4beta/mu-opioid, Fluo4 calcium fluorescence; stronger effect = higher value | B-score at 10 µM | 310,000 compounds, 0.49% hits;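 active means B-score above 5 SD of library B-scores, and initial fluorescence ratio not above library mean plus 5 SD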;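 further: positive B-score marks a calcium rise read as TRPC4 activation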
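System – HEK293 cells stably co-expressing mouse TRPC4beta and mu-opioid receptor · Signal – Fluo4 calcium-sensitive dye fluorescence, kinetic, 1 Hz baseline · Benchmarks – buffer (low) and maximal DAMGO (high) · Read-out – B score of integrated fluorescence ratio per well · Incubation – dye loading 45 min room temperature, 110 s kinetic read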
TRPC4 sel inh 2: second selectivity test of TRPC6 inhibitors: effect on mouse TRPC4; shares compounds with TRPC6 inh; HEK293 TRPC4/MOR, membrane potential dye fluorescence; channel activated by saturating DAMGO dose; inhibition, % at 10 µM; 920 compounds, 42% hits; AID 2776;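 active means compounds whose fluorescence signal differed from control wells by over 3 SD, either direction, in both duplicate plates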
TRPC4 spec: tests whether TRPC6 inhibitors also affect mouse TRPC4; shares compounds with TRPC6 inh; HEK293 TRPC4/mu-opioid, membrane potential fluorescence; activity change, negative = inhibition, % at 10 µM; 920 compounds, 61% hits;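 active means rise or fall in signal beyond 3 SD of buffer-only wells in both replicate plates, either sign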;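 further: integrated kinetic ratio of fluorescence range over baseline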
HEK293 MPD ctr 2-1: second check of TRPC6 inhibitor effects in parental HEK293 cells. shares compounds with TRPC6 inh. parental HEK293 membrane potential dye fluorescence; maximal acetylcholine challenge after compound addition. signal change vs control, % at 10 µM. 920 compounds, 31% hits. AID 2779;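 active means membrane potential signal moving either way by over 3 SD of the maximum-effect control, in both duplicate plates, meaning non-specific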
HEK293 MPD ctr-1: counter-screen for TRPC6 inhibitors: effect in parental HEK293 cells. parental HEK293 membrane potential dye fluorescence. shares compounds with TRPC6 inh. AID 2780. membrane potential signal change, % at 10 µM. 920 compounds, 60% hits;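 active means membrane potential signal shifting up or down by more than 3 SD of buffer-only wells, on both duplicate plates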
HEK293 MPD ctr-2: parental HEK293 nonspecific activity of TRPC6 modulators | shares compounds with TRPC6 inh | 2,400 compounds, 51% hits | membrane potential signal change, % at 10 µM | membrane potential dye fluorescence;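 active means membrane potential signal moves up or down beyond 5 SD from buffer-only wells, on both duplicate plates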
HEK293 MPD ctr 2-2: parental HEK293 nonspecific activity of TRPC6 modulators, second screen; shares compounds with TRPC6 inh; membrane potential dye fluorescence; after compound, maximal acetylcholine stimulation; inhibition, % at 10 µM; 2,400 compounds, 14% hits;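 active means membrane potential signal drops by more than 5 SD from the mean control signal, in both duplicate plates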;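 further: plate controls were acetylcholine ECmax control wells for no effect and buffer only wells for full effect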
TRPC4 ctr mod: mouse TRPC4 off-target activity of TRPC6 modulators; HEK293 TRPC4/mu-opioid, membrane potential fluorescence; percent change from control (negative = decrease, positive = increase), % at 10 µM; 2,400 compounds, 69% hits; shares compounds with TRPC6 inh; AID 488927;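 active means membrane potential signal moved up or down beyond 5 SD of buffer control wells, in both duplicate plates, actives on both sides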;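 further: plate controls were assay buffer wells for no effect and DAMGO maximal-effect wells for full effect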
TRPC4 ctr inh 2: second selectivity test of TRPC6 modulators against mouse TRPC4 | AID 488928 | shares compounds with TRPC6 inh | inhibition, % at 10 µM | 2,400 compounds, 55% hits | HEK293 TRPC4/mu-opioid, membrane potential dye fluorescence; stimulated with maximal-effect DAMGO;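 active means drop in membrane potential signal beyond 5 SD of the control wells in both duplicate plates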;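 further: TRPC4 counter screen for TRPC6 hits run under conditions tuned for TRPC6 not TRPC4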
TRPC6 block conf: mouse TRPC6 inhibitor confirmation; 3,300 compounds, 43% hits; inhibition, % at 10 µM; AID 488960; shares compounds with TRPC6 inh; HEK293-TRPC6, membrane potential dye, ACh-evoked depolarization;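 active means fluorescence ratio falls more than 5 SD below the full-stimulation control mean, in both duplicate runs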;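 further: integrated fluorescence ratio of peak minus minimum over baseline after agonist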
TRPC6 act confirm: mouse TRPC6 activator confirmation; shares compounds with TRPC6 inh; HEK293-TRPC6 membrane potential dye fluorescence, FDSS; activation, % at 10 µM; 2,800 compounds, 11% hits;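 active means ratio signal rise beyond 5 SD above unstimulated control wells' mean, seen in both duplicate runs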;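 further: plate controls were buffer EC0 wells for no effect and acetylcholine ECmax response for full effect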
* marks the source's active call; other numbers are inactive results. Hits are enriched below; roughly 2.3% of the tested compounds scored in any of these assays.

What do the screens show for `O=C1C(NS(=O)(=O)c2cccs2)=C(N2CCN(Cc3ccccc3)CC2)C(=O)c2ccccc21`?
TRPC4 block: inactive; TRPC4 potent: inactive; TRPC6 act: inactive; TRPC6 inh: -7.3*; TRPC4 agonist: inactive; HEK293 MPD ctr-2: -136%*; HEK293 MPD ctr 2-2: inactive; TRPC4 ctr mod: -36%*; TRPC4 ctr inh 2: 72%*; TRPC6 block conf: 58%*; TRPC6 act confirm: inactive

How did COc1ccc(/C=N/NC(=O)c2ccc[nH]2)cc1 do in these assays?
TRPC4 block: inactive; TRPC4 potent: inactive; TRPC6 act: inactive; TRPC6 inh: inactive; TRPC4 agonist: inactive

How did Fc1ccc(CNC2CCN(Cc3ccccc3)CC2)cc1 do in these assays?
TRPC4 block: inactive; TRPC4 potent: inactive; TRPC6 act: inactive; TRPC6 inh: inactive; TRPC4 agonist: inactive

Results for Cc1cc(C)n2nc(-c3ccc(Cl)cc3)cc2n1 ?
TRPC4 block: inactive; TRPC4 potent: inactive; TRPC6 act: inactive; TRPC6 inh: inactive; TRPC4 agonist: inactive

What do the screens show for `CCN(CC)CCCN(C(=O)c1ccco1)c1nc(-c2ccc(Cl)cc2)cs1`?
TRPC4 block: inactive; TRPC4 potent: inactive; TRPC6 act: inactive; TRPC6 inh: -7.5*; TRPC4 agonist: inactive; TRPC4 sel inh 2: 26%*; TRPC4 spec: -13%*; HEK293 MPD ctr 2-1: inactive; HEK293 MPD ctr-1: -154%*; TRPC6 block conf: 60%*; TRPC6 act confirm: inactive

What do the screens show for `COc1ccc(CCNC(=O)c2cc3c(=O)n4ccccc4nc3n(CC3CCCO3)c2=N)cc1OC` (configuration not stated)?
TRPC4 block: inactive; TRPC4 potent: inactive; TRPC6 act: inactive; TRPC6 inh: -5*; TRPC4 agonist: inactive; HEK293 MPD ctr-2: 106%*; HEK293 MPD ctr 2-2: inactive; TRPC4 ctr mod: 12%*; TRPC4 ctr inh 2: inactive; TRPC6 block conf: 46%*

Results for N#Cc1c(NC(=S)NC(=O)c2ccccc2)sc2c1CCN(CCc1ccccc1)C2 ?
TRPC4 block: inactive; TRPC4 potent: inactive; TRPC6 act: inactive; TRPC6 inh: inactive; TRPC4 agonist: inactive

What do the screens show for `Cc1ccc(S(=O)(=O)CC(=O)c2cc(C)c(O)c(C)c2)cc1`?
TRPC4 block: inactive; TRPC4 potent: inactive; TRPC6 act: inactive; TRPC6 inh: inactive; TRPC4 agonist: inactive

Results for O=C(O)c1ccc2c(=O)[nH]c(CCl)nc2c1 ?
TRPC4 block: inactive; TRPC4 potent: inactive; TRPC6 act: inactive; TRPC6 inh: inactive; TRPC4 agonist: inactive

How did Cn1nc([N+](=O)[O-])nc1N1CCN(c2ccc(F)cc2)CC1 do in these assays?
TRPC4 block: inactive; TRPC4 potent: inactive; TRPC6 act: inactive; TRPC6 inh: -7*; TRPC4 agonist: inactive; TRPC4 sel inh 2: inactive; TRPC4 spec: inactive; HEK293 MPD ctr 2-1: inactive; HEK293 MPD ctr-1: inactive; TRPC6 block conf: inactive; TRPC6 act confirm: inactive

How did CN1CCN(NC(=O)CN2C(=O)/C(=C/c3ccccc3Cl)SC2=S)CC1 do in these assays?
TRPC4 block: inactive; TRPC4 potent: inactive; TRPC6 act: inactive; TRPC6 inh: -8.3*; TRPC4 agonist: inactive; TRPC4 sel inh 2: 64%*; TRPC4 spec: inactive; HEK293 MPD ctr 2-1: inactive; HEK293 MPD ctr-1: -130%*; TRPC6 block conf: 61%*; TRPC6 act confirm: inactive

What do the screens show for `O=C(N/N=C/c1ccccn1)c1ccc([N+](=O)[O-])cc1Cl`?
TRPC4 block: inactive; TRPC4 potent: inactive; TRPC6 act: inactive; TRPC6 inh: inactive; TRPC4 agonist: inactive

How did CN(C)CCCN(C(=O)/C=C/c1cccs1)c1nc2c(F)cccc2s1 do in these assays?
TRPC4 block: inactive; TRPC4 potent: inactive; TRPC6 act: inactive; TRPC6 inh: -7.1*; TRPC4 agonist: inactive; TRPC4 sel inh 2: inactive; TRPC4 spec: inactive; HEK293 MPD ctr 2-1: inactive; HEK293 MPD ctr-1: inactive; TRPC6 block conf: inactive; TRPC6 act confirm: inactive

How did CCN(CC)CCNC(=O)c1ccc(NC(=O)c2ccc(Cl)c(S(=O)(=O)N3CCCCCC3)c2)cc1 do in these assays?
TRPC4 block: inactive; TRPC4 potent: inactive; TRPC6 act: inactive; TRPC6 inh: -6*; TRPC4 agonist: inactive; HEK293 MPD ctr-2: 113%*; HEK293 MPD ctr 2-2: 76%*; TRPC4 ctr mod: 12%*; TRPC4 ctr inh 2: inactive; TRPC6 block conf: 42%*

How did CN(C)c1ccc(N2C(=NC(=O)c3ccccc3)SC3CS(=O)(=O)CC32)cc1 (configuration not stated) do in these assays?
TRPC4 block: inactive; TRPC4 potent: inactive; TRPC6 act: inactive; TRPC6 inh: inactive; TRPC4 agonist: inactive

What do the screens show for `COc1cccc(NC(=O)CN(C)C(=O)c2oc3c(ccc4ccccc43)c2C)c1`?
TRPC4 block: inactive; TRPC4 potent: inactive; TRPC6 act: inactive; TRPC6 inh: inactive; TRPC4 agonist: inactive

How did CCOc1ccc(-n2ccc(=O)c(C(=O)O)n2)cc1 do in these assays?
TRPC4 block: inactive; TRPC4 potent: inactive; TRPC6 act: inactive; TRPC6 inh: inactive; TRPC4 agonist: inactive

Screening data: PubChem BioAssay, Johns Hopkins Ion Channel Center
